A selection: hits, their analogues and other compounds. The true share with any hit is near 3%.
Glyco luc inh: increase of ERlucT glycosylation luciferase signal, primary screen, N-linked glycosylation inhibitor project, D54 ERlucT cells, luminescence, set 2; D54 ERlucT glycosylation luciferase reporter, 24 h; percent of 100 nM tunicamycin response; reporter increase, % at 12.5 µM; actives 0.23% (n = 360,000);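 active = mean luciferase reporter signal, scaled so untreated is 0 and the glycosylation-blocking control 100, at or above a set limit in every replicate; inconclusive = mean reaches the limit but not every replicate does; inactive = mean below the limit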;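 note: luciferase carries N-glycosylation sites so blocking glycosylation raises the light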
CaV13 ICDI inh: Primary screen for inhibitors of IQ motif and Ca2+-dependent inactivation inhibitor domain binding in CACNA1D, Förster resonance energy transfer in living cells, …; actives 0.098% (n = 340,000); AID 743397; inhibition, % at 12.3 µM; HEK cells, CFP/YFP FRET ICDI-IQ, plate reader, 10 min; percent FRET-ratio fall versus neutral wells;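 active = mean replicate inhibition of at least 30% and at least 1% of replicates passing that level; inconclusive = only one of the two criteria is met; inactive = neither criterion is met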
T cruzi repl: inhibitors of intracellular T. cruzi growth, primary screen, luminescence, NIH3T3 host cells. AID 1885, 2009. inhibition, % (no concentration beside the values). actives 1.4% (n = 300,000). T. cruzi beta-gal in NIH3T3, 90 h;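 active = mean inhibition across valid replicates above about 55%, limit read from the data; inconclusive = mean below that limit but half or more replicates reach it; inactive = mean below it, under half of replicates reach it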;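 note: signal also drops with host cell toxicity which is not excluded here; higher percent means less beta-gal luminescence so fewer parasites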
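System: Mouse NIH/3T3 fibroblasts infected with β-gal-expressing T. cruzi Tulahuen C4 | Quantity: NIH/3T3 cells, 5,000 per well | Reagent: 5000 reporter trypomastigotes per well | Dosing: Compound pinned at 50 nL/well, DMSO | Schedule: 3 h host attachment, then at least 90 h co-culture | Detection: GalScreen luminescence, 60 min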
PvdQ acylase: P. aeruginosa PvdQ acylase inhibitors, primary screen, biochemical, fluorescence, plate reader and imaging, single point | PvdQ acylase [Pseudomonas aeruginosa LESB58] | purified PvdQ acylase | inhibition, % at 10 µM | actives 0.063% (n = 340,000) | AID 488965, 2010; in the data active = inhibition above about 30%, passing the limit was not always enough; inconclusive = no clear call, values can overlap the other calls
PfHsp90 set2: growth inhibition of PfHsp90-expressing yeast, primary screen, antimalarial PfHsp90 inhibitor project, S. cerevisiae, BacTiter-Glo luminescence, single point, set 2; BacTiter-Glo ATP, 48 h; yeast lacking PDR1 and PDR3 efflux regulators; inhibition, % at 9.4 µM; actives 0.32% (n = 310,000); AID 504621, 2011;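 active = every replicate shows inhibition above about 80%, whatever the replicate mean, limit read from the data; inconclusive = mean inhibition reaches the set limit but some replicate falls short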
HSF-1 act: HSF-1 activators, primary screen, NIH3T3-HGL cells, MG132 stress, luminescence, single point | NIH3T3-HGL HSF-1 luciferase reporter, 8 h; 100% = twice DMSO control signal | activation, % at 9 µM | actives 1.7% (n = 300,000) | AID 504408, 2011;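 active = mean replicate activation of at least 50% with a set share of replicates each reaching 50%; inconclusive = only one of those two conditions met; inactive = mean below 50% and too few replicates reaching it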
A number is an active result; – = inactive; ? = inconclusive; · = not tested or not shown.

SMILES	Glyco luc inh	CaV13 ICDI inh	T cruzi repl	PvdQ acylase	PfHsp90 set2	HSF-1 act
Cc1ccc(OCCCCNC2CCCCC2)c(C)c1	–	–	55	–	–	–
O=C(Nc1ccc(Cl)c([N+](=O)[O-])c1)C(Sc1ccccc1)c1ccccc1 (centres undefined)	–	–	64	–	–	–
Cc1sc(NC(=O)c2ccc(Br)s2)c(C(N)=O)c1C	–	–	–	–	–	61
COCc1c(C(C)C)nc(C(C)C)c(/C=C/[C@@H](O)C[C@@H](O)CC(=O)O)c1-c1ccc(F)cc1	·	·	65	·	·	–
CCOc1ccc(CCN2C(=O)C(=O)N([C@@H](Cc3ccccc3)CN3CCC[C@H]3CN3C(=O)C(=O)NC[C@@H]3CC(C)C)C[C@@H]2Cc2ccc(O)cc2)cc1	·	–	·	·	·	·
CC(C)c1ccc([C@@H]2O[C@H](C)CC3=C2C(=O)OC(C)(C)O3)cc1	·	–	·	·	·	·
Fc1ccc(OCc2nnc(-c3ccccc3Br)o2)c(Cl)c1	–	–	–	–	–	68
CCOC(=O)[C@]12CCC=C1N(Cc1ccco1)C(=O)[C@H](CC(=O)NCCc1ccccc1OC)C2	·	–	·	·	·	·
CCCCOC(=O)Cn1c(=O)n(CC(=O)OCCCC)c2ccccc21	–	·	–	–	–	–
Cc1cc(=O)n2[nH]c(-c3ccc(C(C)(C)C)cc3)cc2n1	–	–	63.1	–	–	–
COc1cc(OC)cc(C(=O)NC(=S)NCc2ccco2)c1	–	–	–	–	–	121
Cc1cccc(NC(=O)CSc2c3c(nc4ccccc24)CCC3)n1	–	–	–	–	–	–
Cc1ccc(NC(=O)Nc2cc(C)on2)cc1	–	–	–	–	–	–
O=C(/C=C/c1ccncc1)c1cc(Cl)ccc1O	–	–	65.9	–	–	59.1
NC(=O)[C@H]1CC2(CC(c3cccc(NC(=O)CC(c4ccccc4)c4ccccc4)c3)=NO2)CN1C(=O)CC(c1ccccc1)c1ccccc1 (some centres undefined)	–	–	–	–	·	–
CN(c1cccnc1)c1ccc(NC(=O)Cc2c[nH]c3ccccc23)cc1Br	·	–	·	·	·	·
Oc1ccccc1Cc1c(O)ccc2ccccc12	–	–	–	–	–	101
Cc1nn(C)c(C)c1/C=C(\C#N)S(=O)(=O)c1ccc(F)cc1	–	–	·	·	·	·
C[C@H](CO)N1C[C@H](C)[C@@H](CN(C)C(=O)Cc2cccnc2)Oc2ncc(C#CCc3ccccc3)cc2C1=O	·	–	·	·	·	·
O=c1c2cc(N3CCOCC3)ccc2[nH]c(=S)n1Cc1ccccn1	–	–	–	–	·	67
COc1ccccc1OCC(=O)NCC1CCCN(C(=O)c2cccc(C)c2)C1 (centres undefined)	–	–	·	·	·	·
Fc1cccc(COc2ccccc2CNc2ccccc2)c1	–	–	–	–	–	–
CCCCOc1ccc(/C=N/Nc2cc(N3CCOCC3)nc(C)n2)cc1	–	–	56.5	–	–	–
CCc1ccccc1NC(=O)COc1ccc2c(=O)c(Oc3cc(C)ccc3C)coc2c1	–	–	–	–	–	70.6
CCN(CC)c1ncnc2c1ncn2[C@H]1CN(Cc2cccnc2)C[C@@H](CO)O1	–	–	·	·	·	·
C[C@H](CO)N1C[C@H](C)[C@H](CN(C)C(=O)c2ccccc2F)Oc2ncc(Br)cc2C1=O	–	–	·	·	·	·
COc1ccccc1CNC(=O)c1ccc(NS(=O)(=O)c2cccs2)cc1	–	–	–	–	–	64.4
Clc1ccc(-n2cc(COCc3ccccc3)nn2)cc1	–	–	–	–	–	61
CC(=O)Nc1ccc(NC(=O)c2nc(S(=O)(=O)Cc3ccccc3)ncc2Cl)cc1	–	–	–	–	–	–
Cc1cc([N+](=O)[O-])ccc1NCc1ccccc1	–	·	–	–	–	–
